Assay outcomes (PubChem BioAssay)
The list is not random: actives were taken first. Their share in the collection is about 1.9%.
TDP2 inh: TDP2 (human) inhibition, absorbance primary screen. recombinant TDP2, T5PNP hydrolysis, p-nitrophenol absorbance 415 nm. inhibition, % at 12.8 µM. 370,000 compounds, 0.34% hits. AID 720702;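 active = inhibition above the mean of all tested compounds plus 3 SD, set per campaign, cut at about 25% in these data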;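 note: 0% = DMSO with enzyme and 100% = buffer with substrate but no TDP2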
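test system = human TDP2 enzyme | input = TDP2 enzyme at 120 nM final | medium = 50 mM Tris-HCl pH 7.5 with Mg2+, KCl, DTT, BSA | also added = T5PNP substrate, 5 mM | times = 2 h at 37 °C | technique = epi absorbance | benchmarks = high control without enzyme, low control DMSO plus TDP2 | replication = each compound tested once, singlicate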
NSD2 HMT inh: blocks human histone methyltransferase NSD2 | O96028 | inhibition, % at 12.5 µM | NSD2 peptide methylation, AlphaScreen, 120 min | 310,000 compounds, 0.54% hits | AID 743445; in the data active = inhibition above about 50%
LEDGF integ inh: blocks HIV-1 LEDGF/p75-dependent DNA integration; inhibition, % at 3.7 µM; 370,000 compounds, 0.64% hits; AID 743269; TR-FRET IN-LEDGF/p75 DNA integration, Eu/Cy5;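 active = inhibition above the screen-wide mean plus 3 SD, cut at about 13% in these data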;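 note: signal is the Cy5 over europium emission ratio at 671 and 618 nm; 0% = plate median of compound wells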
MBD2 DNA inh: blocks human MBD2 binding to methylated DNA; Q9UBB5; TR-FRET, MBD2 binding to methylated oligonucleotide; inhibition, % at 4.4 µM; 370,000 compounds, 0.31% hits; AID 686964; in the data active = inhibition above about 13%
UHRF1 MBD2 ctr: blocks human UHRF1 binding to methylated DNA; inhibition, % at 4.4 µM; UHRF1 binding to methylated oligo, TR-FRET; 370,000 compounds, 0.75% hits; AID 687016; in the data active = inhibition above about 21%;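 note: UHRF1 SRA domain binding a hemimethylated CpG hairpin DNA probe; 0% = median of test compound wells and 100% = reference inhibitor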
Target sequence (Q96T88 whole entry, looked up, the tested form may be a part): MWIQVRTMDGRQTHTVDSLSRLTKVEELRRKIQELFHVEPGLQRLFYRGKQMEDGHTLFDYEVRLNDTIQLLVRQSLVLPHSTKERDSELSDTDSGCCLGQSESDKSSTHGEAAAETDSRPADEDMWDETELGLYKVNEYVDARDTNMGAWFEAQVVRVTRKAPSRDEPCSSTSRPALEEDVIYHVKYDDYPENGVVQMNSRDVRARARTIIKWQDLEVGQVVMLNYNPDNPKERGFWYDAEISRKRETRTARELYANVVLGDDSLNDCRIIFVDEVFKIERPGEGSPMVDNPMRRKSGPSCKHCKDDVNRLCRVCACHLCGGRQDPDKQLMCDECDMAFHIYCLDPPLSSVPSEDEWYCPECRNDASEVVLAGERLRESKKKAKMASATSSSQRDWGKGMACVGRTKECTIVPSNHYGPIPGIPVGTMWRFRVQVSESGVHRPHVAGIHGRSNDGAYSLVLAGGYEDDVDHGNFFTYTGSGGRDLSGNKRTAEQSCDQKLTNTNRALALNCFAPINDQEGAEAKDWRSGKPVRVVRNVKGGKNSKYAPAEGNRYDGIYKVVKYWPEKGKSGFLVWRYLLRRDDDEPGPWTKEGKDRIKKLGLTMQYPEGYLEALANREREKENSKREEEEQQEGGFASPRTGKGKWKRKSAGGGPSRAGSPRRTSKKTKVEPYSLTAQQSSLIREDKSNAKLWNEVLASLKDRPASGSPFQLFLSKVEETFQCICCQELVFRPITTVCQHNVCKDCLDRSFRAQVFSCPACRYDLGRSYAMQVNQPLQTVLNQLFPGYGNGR
CASP6 VEID inh: inhibitors of human caspase-6. purified caspase-6, Z-VEID-R110 cleavage fluorescence. inhibition, % at 12.5 µM. 350,000 compounds, 0.53% hits. AID 686996;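 active = mean inhibition across replicates at least about 35%, with every replicate also reaching that limit, limit read from the data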;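 note: 0% = median of neutral control wells and 100% = no fluorescence left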
AlphaScreen art: AlphaScreen assay artifact in NSD2 counter-screen. 1,500 compounds, 9.4% hits. shares compounds with NSD2 HMT inh. AC35, µM (series often up to 10 µM), inactives show at the top dose activity change, negative = signal loss. AlphaScreen artifact counterscreen, preloaded methylated H4 peptide; call rule not given here
* = called active by the depositor; i = inactive; · = not tested or not shown.

SMILES	TDP2 inh	NSD2 HMT inh	LEDGF integ inh	MBD2 DNA inh	UHRF1 MBD2 ctr	CASP6 VEID inh	AlphaScreen art
COc1ccccc1/C=N/Nc1cc(C)nc(N2CCOCC2)n1	8	57*	-3	4	0	1	0%
CC(C)OC(=O)c1ccc(NCc2cc(O)ccc2O)cc1	-1	4	10	-4	-4	-4	·
Cc1cc(C(=O)Nc2sc(C)c(C)c2C#N)no1	-6	-2	-1	1	2	·	·
O=C(C[C@@H]1CC[C@@H](NC(=O)c2ccncc2)[C@H](CO)O1)NCc1ccncn1	·	·	·	·	·	-3	·
CCCC(=Nc1ccccc1)C1=C(O)C(C(=O)OC)C(C)(C)CC1=O (configuration not stated)	-9	2	0	-2	-1	0	·
Cc1c(NC(=O)CN2C(=O)C(=O)c3ccccc32)c(=O)n(-c2ccccc2)n1C	-2	56*	-2	-6	18	0	-3%
O=C(c1ccc(S(=O)(=O)N2CCOCC2)cc1)N(c1cccc(Cl)c1)C1C=CS(=O)(=O)C1 (configuration not stated)	9	83*	-4	4	2	-2	-6%
N=C1/C(=C/c2coc3ccccc3c2=O)C(=O)N=C2SC(c3ccco3)=NN12	·	84*	·	·	·	·	-3%
CCCNC(=O)C[C@H]1CC[C@@H]2[C@H](COc3ccc(NC(=O)Nc4c(C)noc4C)cc3C(=O)N2C)O1	·	·	·	·	·	1	·
Cc1cc(C)nc(N2CCC(C(=O)N(C)CCc3ccccc3)CC2)n1	-9	60*	-6	8	4	·	-3%
Cc1ccc(N2CS(=O)(=O)/C(=C/N(C)C)C2=O)cc1	9	64*	0	1	3	·	-1%
NC(N)=NS(=O)(=O)c1ccc(NC(=S)NC(=O)/C=C/c2ccco2)cc1	21	18	7	0	3	·	·
CC1CN(Cc2nc3c(c(=O)n(C)c(=O)n3C)n2CCCc2ccccc2)CC(C)O1 (configuration not stated)	-6	109*	0	1	1	·	0%
C=CCC1CCCCC1=C(C#N)c1ccccc1 (configuration not stated)	-6	53*	-1	0	-3	-3	-5%
COc1cccc(-c2nn3c(-c4ccco4)nnc3s2)c1	-18	90*	0	-3	-8	·	-5%
C[C@@H]1CCCCO[C@@H](CN(C)Cc2ccc3c(c2)OCO3)[C@H](C)CN([C@@H](C)CO)C(=O)c2cc(NS(=O)(=O)c3ccccc3)ccc2O1	·	·	·	·	·	2	·
C=CCNC1=C(Cl)C(=O)c2ccccc2C1=O	9	92*	3	-28	-36	·	-16%
O=C(CC(=O)NCCc1ccccc1)NCCc1ccccc1	-9	124*	-1	-2	2	-4	-1%
CN(C)c1cc(N/N=C\c2ccccc2)nc(N(C)C)n1	4	103*	-1	-4	-7	1	0%
CCn1cc(/C=N\NC(=O)C2(C)CC2(Cl)Cl)c(C)n1 (configuration not stated)	-2	63*	2	4	1	·	2%
CCN(Cc1ccccc1)Cc1c(C)[nH]c2c(C)c(C)ccc2c1=O	6	56*	-5	1	3	·	-6%
CCCNC(=O)N1[C@H](CO)[C@@H](c2ccccc2-c2ccc(F)cc2)[C@@H]1C#N	·	·	·	·	·	0	·
CCOC(=O)c1ccc(N/C=C/C(=O)C(C)(C)C)cc1	-5	-2	-5	4	-1	-3	·
CCCNC(=O)Nc1ccc2c(c1)C(=O)N(C)C[C@H](OC)[C@H](C)CN(C(=O)c1ccccc1F)[C@@H](C)CO2	·	·	·	·	·	1	·
C/C(CC(=O)NCCCN1CCOCC1)=N\NC(=O)COc1ccc(Cl)cc1	8	65*	-1	-8	-9	·	-7%
SMILES	TDP2 inh	NSD2 HMT inh	LEDGF integ inh	MBD2 DNA inh	UHRF1 MBD2 ctr	CASP6 VEID inh	AlphaScreen art
O=C(O)c1cccc(-n2cccc2/C=C2/SC(=O)N(CC(=O)N3CCCC3)C2=O)c1	-4	61*	5	-6	6	40*	2%
O=c1cc(C=NNc2ccccc2)[nH]c(=O)[nH]1	4	52*	-3	-1	-5	-1	-5%
CCOC(=O)[C@]12CCC=C1N(Cc1ccccc1)C(=O)[C@H](CC(=O)NCCCCc1ccccc1)C2	-6	·	0	-1	-3	1	·
C[C@@H]1CN([C@H](C)CO)C(=O)c2cc(NC(=O)CCCCCC(=O)Nc3ccccc3N)ccc2O[C@H]1CN(C)S(=O)(=O)c1cn(C)cn1	·	·	·	·	·	-4	·
CCCNC(=O)N1CC2(CN(C(=O)C3CCCC3)C2)c2c([nH]c3cc(OC)ccc23)[C@@H]1CO	·	·	·	·	·	-2	·
O=C(C[C@@H]1C=C[C@H](NC(=O)c2ccccc2)[C@H](CO)O1)NCc1ccncn1	·	·	·	·	·	1	·
OC(COc1ccc2ccccc2c1Cl)CN1CCOCC1 (configuration not stated)	-2	86*	-1	0	7	·	-3%
Cn1c(N2CCCC2)nc2c1c(=O)n(Cc1ccc(Cl)cc1)c(=O)n2C	5	105*	-2	1	-2	·	-5%
COc1ccccc1NS(=O)(=O)c1cc(N)ccc1N1CCCC1	1	2	1	0	-2	0	·
C[C@H](CO)N1C[C@H](C)[C@@H](CN(C)S(=O)(=O)c2cn(C)cn2)OCCCC[C@H](C)Oc2ccc(NC(=O)CCCCCC(=O)Nc3ccccc3N)cc2C1=O	·	·	·	·	·	-2	·
C[C@@H]1CN([C@H](C)CO)C(=O)Cc2cc(NC(=O)NC3CCCCC3)ccc2O[C@H]1CN(C)S(=O)(=O)c1cccs1	·	·	·	·	·	3	·
Cc1ccc(CN(Cc2ccc(C)o2)C(=S)NCC(=O)O)cc1	-5	3	2	2	1	·	·
COc1ccc2c3c(cccc13)N(C)N=C2C	10	72*	13	-3	4	·	3%
CNc1ccccc(C(=O)/C=C/c2ccccc2OC)c1=O	-14	14	-1	5	2	·	·
Cc1csc(NC(=O)CSc2nc3[nH]c(=O)cc(O)c3s2)n1	2	-9	3	-6	-1	-1	·
CCSc1nnc(NC(=O)c2ccccc2)s1	-11	0	0	-2	-1	1	·
O=C(CN(C(=O)c1csnn1)c1ccc(F)c(Cl)c1)NC1CCCCC1	-2	88*	-1	4	10	-1	4%
COc1ccc(Cc2ccccc2C(=O)O)cc1	5	50*	3	2	3	-2	1%
COc1ccc(-c2nc3ccccc3nc2-c2ccc(OC)cc2)cc1	5	-26	1	1	-2	0	·
Cc1[nH]n(-c2ccccc2)c(=O)c1C(c1ccccc1C(=O)O)c1c(C)[nH]n(-c2ccccc2)c1=O	2	-1	-2	2	-1	·	·
C[C@@H]1CCCCO[C@H](CN(C)Cc2ccc(C(=O)O)cc2)[C@H](C)CN([C@H](C)CO)C(=O)c2cc(NC(=O)c3ccccc3)ccc2O1	·	·	·	·	·	-1	·
CC(C)NC(=O)N1CC2(C1)[C@H](c1ccccc1)[C@@H](CO)N2C(=O)C1CCOCC1	·	·	·	·	·	1	·
N#Cc1c(-c2ccco2)ccn(Cc2ccc(F)cc2)c1=O	-1	0	5	-3	0	1	·
